# Assays:
# MX1 [1] = test: Cytotoxicity against human MX1 cells overexpressing biotin receptor assessed as growth inhibition at 1:1 compound to camptothecin ratio after 72 hrs by MTT assay in presence of camptothecin; assay type: functional, cell-based; settings: MX1, 72 h
# How it was run: (§1)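 Cells were exposed simultaneously to an equimolar taxoid/camptothecin mixture for 72 h at 37 °C. Viability was read by MTT (0.5 mg/mL, 3 h, absorbance 570 nm). IC50 came from a four-parameter logistic fit of viability against concentration, in triplicate.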
# MX1 [2] = test: Cytotoxicity against human MX1 cells overexpressing biotin receptor assessed as growth inhibition pretreated for 24 hrs with camptothecin then incubated for 48 hrs by MTT assay in presence of camptothecin; assay type: functional, cell-based
# How it was run: (§2)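 Cells were seeded at 8000–10000 per well and preincubated 24 h. Camptothecin serial dilutions were given first for 24 h at 37 °C. An equimolar amount of taxoid was then added for a further 48 h at 37 °C. Viability was read by MTT at 570 nm, and IC50 came from a four-parameter logistic fit, in triplicate.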
# MX1 [3] = test: Cytotoxicity against human MX1 cells overexpressing biotin receptor assessed as growth inhibition treated for 24 hrs then incubated 48 hrs with camptothecin by MTT assay in presence of camptothecin; assay type: functional, cell-based
# How it was run: (§3)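 Cells were seeded at 8000–10000 per well and preincubated 24 h. Taxoid was given first for 24 h at 37 °C. An equimolar amount of camptothecin was then added for another 48 h at 37 °C. Viability was read by MTT at 570 nm, and IC50 came from a four-parameter logistic fit, in triplicate.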
# L1210 [4] = test: Cytotoxicity against mouse L1210 cells overexpressing folate receptor assessed as growth inhibition pretreated for 24 hrs with camptothecin then incubated for 48 hrs by MTT assay in presence of camptothecin; assay type: functional, cell-based; how it was run: as §2
# L1210 [5] = test: Cytotoxicity against mouse L1210 cells overexpressing folate receptor assessed as growth inhibition at 1:1 compound to camptothecin ratio after 72 hrs by MTT assay in presence of camptothecin; assay type: functional, cell-based; settings: L1210, 72 h; how it was run: as §1
# [6] = Cytotoxicity against human WI38 cells assessed as growth inhibition after 72 hrs by MTT assay; settings: WI-38, 72 h
# MCF7 [7] = test: Cytotoxicity against human MCF7 cells overexpressing biotin receptor assessed as growth inhibition treated for 24 hrs then incubated 48 hrs with camptothecin by MTT assay in presence of camptothecin; assay type: functional, cell-based; how it was run: as §3
# [8] = Cytotoxicity against mouse ID8 cells overexpressing biotin receptor assessed as growth inhibition after 72 hrs by MTT assay; assay type: functional, cell-based
# How it was run: (§4)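 Continuous 72 h exposure at 37 °C. Cells were seeded at 0.5–1.5 × 10^4 per well, and adherent lines were left to settle overnight before the medium was refreshed. DMSO was ≤1%. Read-out was MTT (0.5 mg/mL, 3 h), with formazan dissolved in 0.1 N HCl/2-propanol plus 10% Triton X-100 and absorbance read at 570 nm. IC50 came from a four-parameter logistic fit, in triplicate.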
# L1210 [9] = test: Cytotoxicity against mouse L1210 cells overexpressing biotin receptor assessed as growth inhibition after 72 hrs by MTT assay; settings: L1210, 72 h
# MCF7 [10] = test: Cytotoxicity against human MCF7 cells overexpressing biotin receptor assessed as growth inhibition pretreated for 24 hrs with camptothecin then incubated for 48 hrs by MTT assay in presence of camptothecin; assay type: functional, cell-based; how it was run: as §2
# MCF7 [11] = test: Cytotoxicity against human MCF7 cells overexpressing biotin receptor assessed as growth inhibition at 1:1 compound to camptothecin ratio after 72 hrs by MTT assay in presence of camptothecin; assay type: functional, cell-based; settings: MCF7, 72 h; how it was run: as §1
# [12] = Cytotoxicity against mouse ID8 cells overexpressing biotin receptor assessed as growth inhibition treated for 24 hrs then incubated 48 hrs with camptothecin by MTT assay in presence of camptothecin; assay type: functional, cell-based; how it was run: as §3
# [13] = Cytotoxicity against mouse ID8 cells overexpressing biotin receptor assessed as growth inhibition pretreated for 24 hrs with camptothecin then incubated for 48 hrs by MTT assay in presence of camptothecin; assay type: functional, cell-based; how it was run: as §2
# [14] = Cytotoxicity against mouse ID8 cells overexpressing biotin receptor assessed as growth inhibition at 1:1 compound to camptothecin ratio after 72 hrs by MTT assay in presence of camptothecin; assay type: functional, cell-based; settings: ID8, 72 h; how it was run: as §1
# MCF7 [15] = test: Cytotoxicity against human MCF7 cells overexpressing biotin receptor assessed as growth inhibition after 72 hrs by MTT assay; assay type: functional, cell-based; how it was run: as §4
# L1210 [16] = test: Cytotoxicity against mouse L1210 cells overexpressing folate receptor assessed as growth inhibition treated for 24 hrs then incubated 48 hrs with camptothecin by MTT assay in presence of camptothecin; assay type: functional, cell-based; how it was run: as §3
# MX1 [17] = test: Cytotoxicity against human MX1 cells overexpressing biotin receptor assessed as growth inhibition after 72 hrs by MTT assay; assay type: functional, cell-based; how it was run: as §4
# [18] = Drug uptake in mouse ID8 cells at 10 uM after 10 hrs by confocal fluorescence microscopy analysis; assay type: ADME, cell-based; settings: id8, 10 h
# How it was run: (§5)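 Cells were incubated with 10 μM conjugate at 37 °C for 10 h, washed thoroughly, and resuspended in PBS. Internalization was imaged by confocal microscopy using camptothecin's intrinsic fluorescence.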
# [19] = Cytotoxicity against mouse ID8 cells overexpressing biotin receptor assessed as growth inhibition after 24 hrs by MTT assay; assay type: functional, cell-based
# MCF7 [20] = test: Cytotoxicity against human MCF7 cells overexpressing biotin receptor assessed as growth inhibition after 24 hrs by MTT assay; assay type: functional, cell-based
# How it was run: (§6)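 Conjugate was incubated with cells for 24 h at 37 °C, then removed by PBS washing. GSH-OEt (6 equiv to conjugate) in medium was added to release drug, followed by a further 48 h at 37 °C (72 h total). Read-out was MTT at 570 nm. IC50 came from a four-parameter logistic fit, in triplicate.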
# L1210 [21] = test: Cytotoxicity against mouse L1210 cells overexpressing folate receptor assessed as growth inhibition after 24 hrs by MTT assay; assay type: functional, cell-based; how it was run: as §6
# MCF7 [22] = test: Drug uptake in human MCF7 cells at 10 uM after 10 hrs by confocal fluorescence microscopy analysis; assay type: ADME, cell-based; settings: mcf7, 10 h; how it was run: as §5
# MX1 [23] = test: Cytotoxicity against human MX1 cells overexpressing biotin receptor assessed as growth inhibition after 24 hrs by MTT assay; assay type: functional, cell-based; how it was run: as §6
# L1210 [24] = test: Cytotoxicity against mouse L1210 cells overexpressing folate receptor assessed as growth inhibition after 72 hrs by MTT assay; assay type: functional, cell-based; how it was run: as §4
# [25] = Cytotoxicity against human WI38 cells overexpressing biotin receptor assessed as growth inhibition after 72 hrs by MTT assay; assay type: functional, cell-based; settings: wi-38; how it was run: as §4
SMILES,IC50 [6] [nM],"IC50 ([8]; Mus musculus, ID8, 72 h) [nM]",IC50 (L1210 [9]) [nM],"IC50 (MCF7 [15]; Homo sapiens, MCF7, 72 h) [nM]","IC50 (MX1 [17]; Homo sapiens, MX1, 72 h) [nM]",IC50 ([19]; id8) [nM],IC50 (L1210 [24]) [nM],IC50 (MCF7 [20]; mcf7) [nM],IC50 ([8]; id8) [nM],IC50 (L1210 [21]; l1210) [nM],IC50 (MCF7 [15]; mcf7) [nM],IC50 (MX1 [23]; mx1) [nM],IC50 [25] [nM],IC50 (MX1 [17]; mx1) [nM],further results
CC(=O)O[C@@]12CCO[C@@H]1C[C@H](O)[C@@]1(C)C(=O)[C@H](OC(=O)C3CC3)C3=C(C)[C@@H](OC(=O)[C@H](O)[C@H](C=C(C)C)NC(=O)OC(C)(C)C)C[C@@](O)([C@@H](OC(=O)c4ccccc4)[C@H]21)C3(C)C,5.89,1.11,2.14,0.44,2.01,,,,,,,,,,IC50 (MX1 [1]): 1.88 nM; IC50 (MX1 [2]): > 5000 nM; IC50 (MX1 [3]): 1.98 nM; IC50 (L1210 [4]): 949 nM; IC50 (L1210 [5]): 4.14 nM; IC50 (MCF7 [7]): 0.33 nM; IC50 (MCF7 [10]): 79.2 nM; IC50 (MCF7 [11]): 0.4 nM; IC50 [12]: 0.96 nM; IC50 [13]: 110 nM; IC50 [14]: 1.02 nM; IC50 (L1210 [16]): 3.51 nM
CC[C@@]1(OC(=O)Cc2ccccc2SSC(C)CCC(=O)NCCOCCOCCOCCn2cc(CNc3nc(NCCNC(=O)CCC(C)SSc4ccccc4CC(=O)O[C@@H](C(=O)O[C@H]4C[C@@]5(O)[C@@H](OC(=O)c6ccccc6)[C@@H]6[C@]7(OC(C)=O)CCO[C@@H]7C[C@H](O)[C@@]6(C)C(=O)[C@H](OC(=O)C6CC6)C(=C4C)C5(C)C)[C@H](C=C(C)C)NC(=O)OC(C)(C)C)nc(NCCOCCOCCOCCNC(=O)CCCC[C@@H]4SC[C@@H]5NC(=O)N[C@@H]54)n3)nn2)C(=O)OCc2c1cc1n(c2=O)Cc2cc3ccccc3nc2-1 (stereo not given in full),742,23.4,39.1,19,51.7,,,,,,,,,,"Drug uptake [18]: Active; IC50 ([19]; Mus musculus, ID8, 24 h): 5.7 nM; IC50 (MCF7 [20]; Homo sapiens, MCF7, 24 h): 3.2 nM; IC50 (L1210 [21]; Mus musculus, L1210, 24 h): 7.4 nM; Drug uptake (MCF7 [22]): Active; IC50 (MX1 [23]; Homo sapiens, MX1, 24 h): 9.8 nM"
CC[C@@]1(OC(=O)CCC(=O)NCCOCCOCCOCCn2cc(CNc3nc(NCCNC(=O)CCC(C)SSc4ccccc4CC(=O)O[C@@H](C(=O)O[C@H]4C[C@@]5(O)[C@@H](OC(=O)c6ccccc6)[C@@H]6[C@]7(OC(C)=O)CCO[C@@H]7C[C@H](O)[C@@]6(C)C(=O)[C@H](OC(=O)C6CC6)C(=C4C)C5(C)C)[C@H](C=C(C)C)NC(=O)OC(C)(C)C)nc(NCCOCCOCCOCCNC(=O)CCCC[C@@H]4SC[C@@H]5NC(=O)N[C@@H]54)n3)nn2)C(=O)OCc2c1cc1n(c2=O)Cc2cc3ccccc3nc2-1 (stereo not given in full),,,,,,10.3,42.5,9.4,25.6,13.7,21.1,20.8,868,65.1,
CC(=O)O[C@@]12CCO[C@@H]1C[C@H](O)[C@@]1(C)C(=O)[C@H](OC(=O)C3CC3)C3=C(C)[C@@H](OC(=O)[C@H](OC(=O)Cc4ccccc4SSC(C)CCC(=O)NCCNc4nc(NCCOCCOCCOCCNC(=O)CCCC[C@@H]5SC[C@@H]6NC(=O)N[C@@H]65)nc(NCc5cn(CCOCCOCCOCCNC(=O)CCC(C)SSc6ccccc6CC(=O)Oc6ccccc6)nn5)n4)[C@H](C=C(C)C)NC(=O)OC(C)(C)C)C[C@@](O)([C@@H](OC(=O)c4ccccc4)[C@H]21)C3(C)C (stereo not given in full),,,,,,15.6,50.9,9.9,26.7,14.4,23.1,23.6,941,66.9,
CC[C@@]1(OC(=O)Cc2ccccc2SSC(C)CCC(=O)NCCOCCOCCOCCn2cc(CNc3nc(NCCNC(=O)CCC(C)SSc4ccccc4CC(=O)Oc4ccccc4)nc(NCCOCCOCCOCCNC(=O)CCCC[C@@H]4SC[C@@H]5NC(=O)N[C@@H]54)n3)nn2)C(=O)OCc2c1cc1n(c2=O)Cc2cc3ccccc3nc2-1 (stereo not given in full),,,,,,2390,319,538,> 5000,177,1260,> 5000,1440,> 5000,
CC[C@@]1(O)C(=O)OCc2c1cc1n(c2=O)Cc2cc3ccccc3nc2-1 [CAMPTOTHECIN],786,474,510,65.1,1700,,,,,,,,,,

# Source: ChEMBL document CHEMBL3297681, “Design, synthesis, and biological evaluations of tumor-targeting dual-warhead conjugates for a taxoid-camptothecin combination chemotherapy” (J Med Chem, 2014)
